Test results as given in PubChem BioAssay AID552 (SRMLSC, 2006).
The whole screen tested about 20,000 compounds, of which about 10 (0.05%) were called active. No stated cut-off is given here; in the data, active means inhibition above about 40%; inactive means the rest. Many of the other results were omitted from the sample, so actives are more common in it than they were.

assay: antibacterial activity on E. coli BW25113 – strain BW25113 wild type, absorbance readout, primary screen (AID 552);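 further: bacteria exposed to compound for 20 hours at 37 °C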; settings: E. coli BW25113 growth inhibition, OD600; at 10 µM; stronger effect = higher value
In short: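 System: bacterial strain in a whole-cell growth screen; medium: LB broth with 50 µg/mL kanamycin; detection: absorbance at 615 nm; schedule: 20 h exposure, 37 °C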

inhibition, inactive:
Cc1nc(C)c(C(=O)Nc2ccc(C)c(F)c2)o1 -3.6%
O=S(=O)(N1CCOCC1)N1CCN(c2ccccc2F)CC1 -11.7%
O=C(CSc1nc2ccccc2o1)N1CCN(c2ccccc2)CC1 -25.4%
CCCC1CC(C)(C(=O)Cn2[nH]c(=O)ccc2=O)OC1=O (stereo not drawn) 19.6%
C/C(=C(\C#N)C(=O)NCCCN1CCOCC1)N(C)C 2.5%
Cc1noc(C)c1C(=O)NC(C)c1ccc2c(c1)OCO2 (stereo not drawn) -22.5%
C/C(N)=C(\C#N)C(=O)NCCc1ccccn1 -3.41%
Cc1cc(Cl)ccc1N1C(=O)CC(SCCC(=O)O)C1=O (stereo not drawn) 0.27%
CC1=C(C(=O)Nc2ccccc2)C(c2cccs2)C(C#N)=C(SCC#N)N1 (stereo not drawn) 7.71%
O=C(c1ccco1)N1CCN(C(=O)C2CC(c3ccc(F)cc3)=NO2)CC1 (stereo not drawn) 9.27%
CCOC(=O)c1cc(NC(=O)SCC(=O)O)c(C)nc1C -3.26%
Cc1onc(-c2ccccc2)c1C(=O)N1CCOCC1 16.2%
CC1CCc2c(sc3c2C2=NS(=O)(=O)CCN2C=N3)C1 (stereo not drawn) 6%
COc1ccc(-c2nc(SCC(=O)N3CCOCC3)n[nH]2)cc1 -14%
CCOC(=O)CSc1nnc(CNC(=O)c2cccs2)n1-c1cc(OC)ccc1OC 6.52%
COc1ccc(C(=O)Nc2cccnc2)cc1C(=O)Nc1cccnc1 1.96%
COC(=O)C1=C(C)Nc2ncnn2C1c1ccco1 (stereo not drawn) -13.1%
Cc1ccc(C)c(S(=O)(=O)N2CC(=O)Nc3ccccc32)c1 -14.8%
O=C(Nc1ccccc1N1CCCCC1)c1cccc(F)c1 0.18%
O=C(NCc1ccco1)c1cc(-c2cccnc2)nc2ccc(Cl)cc12 -19.8%
CCOC(=O)C1CCN(C(=O)Cn2cc(C#N)c3ccccc32)CC1 6.78%
COc1ccc(OC)c(S(=O)(=O)Nc2ccccc2F)c1 -13.8%
O=C(O)Cc1ccc(NC(=O)c2cccs2)cc1 -19.2%
COCCn1c(C)cc(C(=O)CSc2ncnc3sc4c(c23)CCC4)c1C 2.06%
CC(=NCc1ccc2c(c1)OCO2)C1=C(O)c2ccccc2C1=O 5.88%
Cn1nnnc1SCC(=O)N1CCN(C(c2ccccc2)c2ccccc2)CC1 4.16%
CC(C)n1c(NCc2c[nH]c3ccccc23)nc2ccccc21 18.1%
COC(=O)C(C)Sc1nc2c(c(=O)n(C)c(=O)n2C)n1Cc1cccc(C)c1 (stereo not drawn) 8.4%
